# Assay results published in ChEMBL document CHEMBL4699585, “Evaluation of the Pharmacophoric Role of the O-O Bond in Synthetic Antileishmanial Compounds: Comparison between 1,2-Dioxanes and Tetrahydropyrans” (J Med Chem, 2020).
# pIC50: −log10 of the molar value. The source made the active and inactive calls. No cut-off for these calls is given here.
# Legend:
# [1] = Drug localization in Leishmania donovani MHOM/NP/O2/BPK282/0cl4 promastigote at IC50 […] by TO-PRO-3 dye based confocal microscopy analysis; assay type: ADME
# Leishmania donovani [2] = test: Antileishmanial activity against sitamaquine-resistant wild type promastigote stage of Leishmania donovani MHOM/ET/67/HU3 infected in mouse macrophages assessed as reduction in parasite viability measured after 48 hrs by Giemsa staining-based assay; assay type: functional, organism-based; conditions: MHOM/ET/67/HU3, Macrophage
# Leishmania donovani [3] = test: Antileishmanial activity against wild type promastigote stage of Leishmania donovani LV9 infected in mouse macrophages assessed as reduction in parasite viability measured after 48 hrs by Giemsa staining-based assay; assay type: functional, organism-based; conditions: LV9, 48 h
# Leishmania donovani [4] = test: Antileishmanial activity against amastigotes stage of Leishmania donovani D10 infected in mouse RAW264.7 cells assessed as reduction in cell viability incubated from 24 to 72 hrs by Giemsa staining-based assay; assay type: functional, organism-based; conditions: D10, RAW264.7
# Leishmania donovani [5] = test: Induction of ROS generation in Leishmania donovani promastigotes at 22 uM measured after 24 hrs by H2DCFDA probe based fluorimetry analysis; assay type: functional, organism-based
# Procedure, shortened: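 Late log/stationary L. donovani promastigotes seeded at 10^6 cells mL–1 in HOMEM with 20% FBS and treated 24 h at 26 °C; untreated cells served as negative control. Cells were washed in PBS (pH 7.4), loaded with 10 μM H2DCFDA and kept 35 min in the dark at 26 °C. DCF fluorescence read at ex 488/em 530 nm over 1–60 min. Three independent experiments, each in triplicate.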
# Leishmania donovani [6] = test: Antileishmanial activity against HePC-resistant wild type promastigote stage of Leishmania donovani MHOM/ET/67/HU3 infected in mouse macrophages assessed as reduction in parasite viability measured after 48 hrs by Giemsa staining-based assay; conditions: MHOM/ET/67/HU3, Macrophage
# Leishmania donovani [7] = test: Antileishmanial activity against Leishmania donovani promastigotes assessed as reduction in parasite viability in presence of 100 uM iron chelator desferrioxamine measured after 24 hrs by microplate alamar blue assay; assay type: functional, organism-based
# Procedure, shortened: (§1)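 L. donovani promastigotes (MHOM/NP/02/BPK282/0cl4, late log/stationary phase) seeded at 10^6 cells/mL in complete HOMEM, preincubated 24 h at 26 °C with desferrioxamine at four nontoxic doses (1:2 dilutions). Compounds added over a range spanning each one's IC50. Viability read by alamarBlue absorbance at 550/630 nm. FIC values plotted as isobolograms. Duplicates.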
# Leishmania donovani [8] = test: Antileishmanial activity against Leishmania donovani promastigotes assessed as reduction in parasite viability in presence of 25 uM iron chelator desferrioxamine measured after 24 hrs by microplate alamar blue assay; assay type: functional, organism-based; procedure, shortened: as §1
# Leishmania donovani [9] = test: Antileishmanial activity against Leishmania donovani promastigotes assessed as reduction in parasite viability in presence of 50 uM iron chelator desferrioxamine measured after 24 hrs by microplate alamar blue assay; assay type: functional, organism-based; procedure, shortened: as §1
# Leishmania donovani [10] = test: Additive antileishmanial activity against Leishmania donovani promastigotes measured after 24 hrs in presence of iron chelator desferrioxamine by microplate alamar blue assay; assay type: functional, organism-based; procedure, shortened: as §1
# Leishmania donovani [11] = test: Antileishmanial activity against Leishmania donovani promastigotes assessed as reduction in parasite viability in presence of […] iron chelator desferrioxamine measured after 24 hrs by microplate alamar blue assay; assay type: functional, organism-based; procedure, shortened: as §1
# Leishmania donovani [12] = test: Induction of ROS generation in Leishmania donovani promastigotes assessed as increase in intracellular ROS level at IC50 measured after 24 hrs by H2DCFDA probe based fluorimetry analysis; assay type: functional, organism-based
# Leishmania donovani [13] = test: Induction of ROS generation in Leishmania donovani promastigotes assessed as increase in intracellular ROS level at IC50 measured up to 60 mins by H2DCFDA probe based fluorimetry analysis; assay type: functional, organism-based; conditions: time min <=60
# Leishmania donovani [14] = test: Antileishmanial activity against Leishmania donovani MHOM/MA(BE)/67/ITMAP263 promastigotes infected in primary mouse peritoneal macrophage assessed as reduction in parasite viability measured after 4 days by Giemsa staining-based assay; assay type: functional, organism-based; conditions: MHOM/MA(BE)/67/ITMAP263, Peritoneal macrophage, 96 h
# [15] = Drug localization in kinetoplast of Leishmania donovani MHOM/NP/O2/BPK282/0cl4 promastigote at IC50 incubated for 40 to 45 mins by TO-PRO-3 staining based confocal microscopy analysis; assay type: ADME, subcellular; conditions: time 40-45 min
# [16] = Drug localization in cytoplasm of Leishmania donovani MHOM/NP/O2/BPK282/0cl4 promastigote at IC50 incubated for 40 to 45 mins by TO-PRO-3 dye based confocal microscopy analysis; assay type: ADME, subcellular; conditions: time 40-45 min
# [17] = Drug localization in nucleus of Leishmania donovani MHOM/NP/O2/BPK282/0cl4 promastigote at IC50 incubated for 40 to 45 mins by TO-PRO-3 staining based confocal microscopy analysis; assay type: ADME, subcellular; conditions: time 40-45 min
compound,measurement,setting,value
CCCCC1(CCCC)CO[C@@](C)(OC)[C@@H](CNCCCCNc2c3ccc(Cl)cc3nc3ccc(OC)cc23)C1 (racemic),Drug uptake,[1],Active
COc1ccc(N[C@@]2(C(F)(F)F)O[C@@H]3C[C@@]4(C)C[C@H]5[C@H](C)CC[C@@H]([C@H]2C)[C@@]35OO4)cc1,pIC50,Leishmania donovani [2],6.42
same,pIC50,Leishmania donovani [3],5.82
OCCCCCCC1CCOOC2(CCCCCCCCCCC2)OOC1 (configuration not stated),pIC50,Leishmania donovani [4],5.17
CCCCCCCCCCCCCCCCOP(=O)([O-])OCC[N+](C)(C)C [MILTEFOSINE],Activity,Leishmania donovani [5],Active
same,pIC50,Leishmania donovani [6],4.17
same,pIC50,Leishmania donovani [2],5.72
CCCCC1(CCCC)CO[C@@](C)(OC)[C@@H](CNCCCn2ccnc2)C1 (racemic),pIC50,Leishmania donovani [7],5.34
same,pIC50,Leishmania donovani [8],5.28
same,pIC50,Leishmania donovani [9],5.25
same,Activity,Leishmania donovani [10],Active
same,pIC50,Leishmania donovani [11],5.27
same,Activity,Leishmania donovani [12],Active
same,Activity,Leishmania donovani [13],Active
NC[C@@H]1O[C@H](O[C@H]2[C@@H](O)[C@H](O[C@@H]3[C@@H](O)[C@H](N)C[C@H](N)[C@H]3O[C@H]3O[C@H](CO)[C@@H](O)[C@H](O)[C@H]3N)O[C@@H]2CO)[C@H](N)[C@@H](O)[C@@H]1O [PAROMOMYCIN],pIC50,Leishmania donovani [14],4.71
CCCCC1(CCCC)C[C@H](CNCCCn2ccnc2)[C@](C)(OC)OO1 (racemic),pIC50,Leishmania donovani [7],5.19
same,pIC50,Leishmania donovani [8],5.05
same,pIC50,Leishmania donovani [9],5.03
same,Activity,Leishmania donovani [10],Active
same,pIC50,Leishmania donovani [11],5.18
same,Activity,Leishmania donovani [12],Active
same,Activity,Leishmania donovani [13],Active
C=CCO[C@@]1(C(F)(F)F)O[C@@H]2C[C@@]3(C)C[C@H]4[C@H](C)CC[C@@H]([C@H]1C)[C@@]24OO3,pIC50,Leishmania donovani [2],5.80
same,pIC50,Leishmania donovani [3],5.20
CCCCC1(CCCC)C[C@H](CNCCCCNc2ccc([N+](=O)[O-])c3nonc23)[C@](C)(OC)OO1 (racemic),Drug uptake,[15],Active
same,Drug uptake,[16],Active
same,Drug uptake,[17],Not Active
